Reference: ChEMBL document CHEMBL1143876, “Synthesis, analgesic, anti-inflammatory, and antimicrobial activity of some novel pyrimido[4,5-b]quinolin-4-ones” (2008)

Legend:
Nakaseomyces glabratus = experiment: Antimicrobial activity against Candida glabrata at 50 ug/disk after 5 days; assay type: functional; details: for zone of inhibition at 50 µg/disc: 120 h, read-out: IZ
Outline: (§1)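 Agar disk diffusion: 5 mm paper disks loaded with 50 µg/disk in DMSO. Inhibition zones read after 24–28 h at 37 °C for bacteria, or 5 days at 28 °C for clinical Candida isolates grown on Sabouraud dextrose agar. Zone graded 6–10 mm slight, 11–15 mm moderate, >15 mm high. Reference disks: nalidixic acid 30 µg, nystatin 100 U.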

Mus musculus [1] = experiment: Analgesic activity in Swiss albino mouse assessed as reaction time at 15 mg/kg, po after 30 mins by hot plate test; assay type: functional
Outline: (§2)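 Mice of both sexes, 25–30 g, on a hot plate at 53 ± 0.5 °C; reaction time taken to hind-paw lick or jump, 60 s cut-off. Baseline read before dosing. Oral dosing in 10% v/v Tween 80 in water: test agents 15 mg/kg, acetylsalicylic acid 100 mg/kg. Re-read at 15, 30, 60 and 90 min; means ± SE.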

Mus musculus [2] = experiment: Analgesic activity in Swiss albino mouse assessed as reaction time at 15 mg/kg, po after 60 mins by hot plate test; assay type: functional; outline: as §2
Mus musculus [3] = experiment: Analgesic activity in Swiss albino mouse assessed as reaction time at 15 mg/kg, po after 90 mins by hot plate test; assay type: functional; outline: as §2
Mus musculus [4] = experiment: Analgesic activity against acetic acid-induced abdominal constriction in Swiss albino mouse at 15 mg/kg, po after 20 mins by writhing test; assay type: functional, Abdomen
Outline: (§3)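 Mice of both sexes, 25–30 g, dosed orally in 10% v/v Tween 80 in water. Test agents were given at 15 mg/kg and acetylsalicylic acid at 100 mg/kg. 30 min later, 0.7% acetic acid (10 ml/kg) ip. Writhes counted over 20 min; six per group. % protection = (control mean − treated mean)/control mean ×100; means ± SE.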

Mus musculus [5] = experiment: Analgesic activity against acetic acid-induced abdominal constriction in Swiss albino mouse at 15 mg/kg, po after 20 mins by writhing test relative to acetylsalicylic acid; assay type: functional, Abdomen; outline: as §3
Escherichia coli [6] = experiment: Antimicrobial activity against Escherichia coli at 50 ug/disk after 24 to 28 hrs; assay type: functional; details: read-out: IZ; outline: as §1
Klebsiella pneumoniae [7] = experiment: Antimicrobial activity against Klebsiella pneumoniae at 50 ug/disk after 24 to 28 hrs; assay type: functional; details: read-out: IZ; outline: as §1
Pseudomonas aeruginosa [8] = experiment: Antimicrobial activity against Pseudomonas aeruginosa at 50 ug/disk after 24 to 28 hrs; assay type: functional; details: read-out: IZ; outline: as §1
Staphylococcus aureus [9] = experiment: Antimicrobial activity against Staphylococcus aureus at 50 ug/disk after 24 to 28 hrs; assay type: functional; details: read-out: IZ; outline: as §1
Candida albicans [10] = experiment: Antimicrobial activity against Candida albicans at 50 ug/disk after 5 days; assay type: functional; details: 120 h, read-out: IZ; outline: as §1
Escherichia coli [11] = experiment: Antimicrobial activity against Escherichia coli; assay type: functional
Outline: (§4)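 MIC found by disk diffusion using disks carrying varying amounts of compound per disk, in DMSO. Incubated 24–28 h at 37 °C for bacteria and 5 days at 28 °C for Candida. MIC given in µg/disk.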

Klebsiella pneumoniae [12] = experiment: Antimicrobial activity against Klebsiella pneumoniae; assay type: functional; outline: as §4
Pseudomonas aeruginosa [13] = experiment: Antimicrobial activity against Pseudomonas aeruginosa; assay type: functional; outline: as §4
Staphylococcus aureus [14] = experiment: Antimicrobial activity against Staphylococcus aureus; assay type: functional; outline: as §4
Rattus norvegicus [15] = experiment: Antiinflammatory activity against carrageenan-induced paw edema in Sprague-Dawley rat at 15 mg/kg, po after 1 hr; assay type: functional
Outline: (§5)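 Adult male rats, 150–180 g, six per group. Oral dose 1 h before 0.1 ml 1% carrageenin sc into the left hind footpad: test agents 15 mg/kg as suspension, indomethacin 10 mg/kg; vehicle 10% Tween 80. Paw volume by plethysmometer before injection, then hourly for 4 h. Edema % = (Vt−Vc)/Vc; inhibition % = (Ec−Et)/Ec. Potency taken relative to indomethacin. Means ± SE.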

Rattus norvegicus [16] = experiment: Antiinflammatory activity against carrageenan-induced paw edema in Sprague-Dawley rat at 15 mg/kg, po relative to indomethacin after 1 hr; assay type: functional; outline: as §5
Rattus norvegicus [17] = experiment: Antiinflammatory activity against carrageenan-induced paw edema in Sprague-Dawley rat at 15 mg/kg, po after 2 hrs; assay type: functional; outline: as §5
Rattus norvegicus [18] = experiment: Antiinflammatory activity against carrageenan-induced paw edema in Sprague-Dawley rat at 15 mg/kg, po relative to indomethacin after 2 hrs; assay type: functional; outline: as §5
Rattus norvegicus [19] = experiment: Antiinflammatory activity against carrageenan-induced paw edema in Sprague-Dawley rat at 15 mg/kg, po after 3 hrs; assay type: functional; outline: as §5
Rattus norvegicus [20] = experiment: Antiinflammatory activity against carrageenan-induced paw edema in Sprague-Dawley rat at 15 mg/kg, po relative to indomethacin after 3 hrs; assay type: functional; outline: as §5
Rattus norvegicus [21] = experiment: Antiinflammatory activity against carrageenan-induced paw edema in Sprague-Dawley rat at 15 mg/kg, po after 4 hrs; assay type: functional; outline: as §5
Rattus norvegicus [22] = experiment: Antiinflammatory activity against carrageenan-induced paw edema in Sprague-Dawley rat at 15 mg/kg, po relative to indomethacin after 4 hrs; assay type: functional; outline: as §5
Candida albicans [23] = experiment: Antimicrobial activity against Candida albicans; assay type: functional; outline: as §4
Mus musculus [24] = experiment: Analgesic activity in Swiss albino mouse assessed as reaction time at 100 mg/kg, po after 30 mins by hot plate test; assay type: functional; outline: as §2
Mus musculus [25] = experiment: Analgesic activity in Swiss albino mouse assessed as reaction time at 100 mg/kg, po after 60 mins by hot plate test; assay type: functional; outline: as §2
Mus musculus [26] = experiment: Analgesic activity in Swiss albino mouse assessed as reaction time at 100 mg/kg, po after 90 mins by hot plate test; assay type: functional; outline: as §2
Mus musculus [27] = experiment: Analgesic activity against acetic acid-induced abdominal constriction in Swiss albino mouse at 100 mg/kg, po after 20 mins by writhing test; assay type: functional, Abdomen; outline: as §3
Rattus norvegicus [28] = experiment: Antiinflammatory activity against carrageenan-induced paw edema in Sprague-Dawley rat at 10 mg/kg, po after 4 hrs; assay type: functional; outline: as §5
Rattus norvegicus [29] = experiment: Antiinflammatory activity against carrageenan-induced paw edema in Sprague-Dawley rat at 10 mg/kg, po after 1 hr; assay type: functional; outline: as §5
Rattus norvegicus [30] = experiment: Antiinflammatory activity against carrageenan-induced paw edema in Sprague-Dawley rat at 10 mg/kg, po after 2 hrs; assay type: functional; outline: as §5
Rattus norvegicus [31] = experiment: Antiinflammatory activity against carrageenan-induced paw edema in Sprague-Dawley rat at 10 mg/kg, po after 3 hrs; assay type: functional; outline: as §5

Molecule	Time (Mus musculus [1])	Time (Mus musculus [2])	Time (Mus musculus [3])	Activity (Mus musculus [4])	Activity (Mus musculus [5])	zone of inhibition at 50 µg/disc (Escherichia coli [6])	zone of inhibition at 50 µg/disc (Klebsiella pneumoniae [7])	zone of inhibition at 50 µg/disc (Pseudomonas aeruginosa [8])	zone of inhibition at 50 µg/disc (Staphylococcus aureus [9])	MIC (Escherichia coli [11])	MIC (Klebsiella pneumoniae [12])	MIC (Pseudomonas aeruginosa [13])	MIC (Staphylococcus aureus [14])	also measured
NYSTATIN	–	–	–	–	–	–	–	–	–	–	–	–	–	inhibition zone (IZ) (Nakaseomyces glabratus): 19 mm
O=c1c2c(-c3ccccc3)c3c(nc2nc2n(-c4ccccc4)nc(-c4ccccc4)n12)CCCC3	9.84 s	11.62 s	11.88 s	4.6%	8.89%	–	–	–	–	–	–	–	–	–
Cc1cc(C)n(-c2nc3nc4c(c(-c5ccccc5)c3c(=O)[nH]2)CCCC4)n1	8.93 s	10.15 s	11.5 s	59.2%	114.51%	19 mm	20 mm	22 mm	21 mm	30 µg	30 µg	30 µg	30 µg	zone of inhibition at 50 µg/disc (Candida albicans [10]): 9 mm; zone of inhibition at 50 µg/disc (Nakaseomyces glabratus): 9 mm; inhibition in vivo at 15 mg/kg (Rattus norvegicus [15]): 10.5%; inhibition in vivo at 15 mg/kg (Rattus norvegicus [16]): 14.5%; inhibition in vivo at 15 mg/kg (Rattus norvegicus [17]): 0.9%; inhibition in vivo at 15 mg/kg (Rattus norvegicus [18]): 1.5%; inhibition in vivo at 15 mg/kg (Rattus norvegicus [19]): 0.1%; inhibition in vivo at 15 mg/kg (Rattus norvegicus [20]): 0.1%; inhibition in vivo at 15 mg/kg (Rattus norvegicus [21]): 0.8%; inhibition in vivo at 15 mg/kg (Rattus norvegicus [22]): 1.7%
O=c1c2c(-c3ccccc3)c3c(nc2nc2[nH]nnn12)CCCC3	9.16 s	10.78 s	10.08 s	14%	27.07%	18 mm	16 mm	22 mm	17 mm	30 µg	30 µg	30 µg	30 µg	–
Cc1n[nH]c2nc3nc4c(c(-c5ccccc5)c3c(=O)n12)CCCC4	8.68 s	8.8 s	10.4 s	5.8%	11.2%	20 mm	20 mm	21 mm	21 mm	20 µg	20 µg	20 µg	20 µg	zone of inhibition at 50 µg/disc (Candida albicans [10]): 18 mm; zone of inhibition at 50 µg/disc (Nakaseomyces glabratus): 13 mm; MIC (Candida albicans [23]): 50 µg
CC(=O)Oc1ccccc1C(=O)O [ASPIRIN]	–	–	–	–	–	–	–	–	–	–	–	–	–	Time (Mus musculus [24]): 10.03 s; Time (Mus musculus [25]): 11.39 s; Time (Mus musculus [26]): 13.15 s; Activity (Mus musculus [27]): 51.7%
CCn1cc(C(=O)O)c(=O)c2ccc(C)nc21 [NALIDIXIC ACID]	–	–	–	–	–	24 mm	25 mm	25 mm	25 mm	–	–	–	–	–
O=c1[nH]c(N/N=C\c2ccccc2)nc2nc3c(c(-c4ccccc4)c12)CCCC3	10.08 s	12.52 s	12.68 s	34.9%	67.51%	15 mm	18 mm	14 mm	16 mm	–	–	–	–	zone of inhibition at 50 µg/disc (Candida albicans [10]): 7 mm; zone of inhibition at 50 µg/disc (Nakaseomyces glabratus): 7 mm
O=c1[nH]c(=S)[nH]c2nc3c(c(-c4ccc(Cl)cc4)c12)CCCC3	–	–	–	–	–	13 mm	14 mm	14 mm	13 mm	–	–	–	–	–
CC(=O)NNc1nc2nc3c(c(-c4ccccc4)c2c(=O)[nH]1)CCCC3	8.62 s	8.06 s	9.22 s	60.4%	116.83%	20 mm	18 mm	22 mm	19 mm	20 µg	20 µg	20 µg	20 µg	zone of inhibition at 50 µg/disc (Candida albicans [10]): 17 mm; zone of inhibition at 50 µg/disc (Nakaseomyces glabratus): 16 mm; MIC (Candida albicans [23]): 50 µg; inhibition in vivo at 15 mg/kg (Rattus norvegicus [15]): 25.9%; inhibition in vivo at 15 mg/kg (Rattus norvegicus [16]): 45.5%; inhibition in vivo at 15 mg/kg (Rattus norvegicus [17]): 22.8%; inhibition in vivo at 15 mg/kg (Rattus norvegicus [18]): 39.2%; inhibition in vivo at 15 mg/kg (Rattus norvegicus [19]): 23.9%; inhibition in vivo at 15 mg/kg (Rattus norvegicus [20]): 55.9%; inhibition in vivo at 15 mg/kg (Rattus norvegicus [21]): 21.8%; inhibition in vivo at 15 mg/kg (Rattus norvegicus [22]): 46.9%
COc1ccc2c(c1)c(CC(=O)O)c(C)n2C(=O)c1ccc(Cl)cc1 [INDOMETHACIN]	–	–	–	–	–	–	–	–	–	–	–	–	–	inhibition in vivo at 10 mg/kg (Rattus norvegicus [28]): 46.4%; inhibition in vivo at 10 mg/kg (Rattus norvegicus [29]): 56.9%; inhibition in vivo at 10 mg/kg (Rattus norvegicus [30]): 58.2%; inhibition in vivo at 10 mg/kg (Rattus norvegicus [31]): 42.6%
Nn1c(-c2ccccc2)cn2c(=O)c3c(-c4ccccc4)c4c(nc3nc12)CCCC4	9.42 s	11.41 s	10.67 s	37.1%	71.76%	21 mm	22 mm	23 mm	19 mm	20 µg	20 µg	20 µg	20 µg	–
Nc1n[nH]c2nc3nc4c(c(-c5ccccc5)c3c(=O)n12)CCCC4	5.14 s	6.74 s	7.62 s	57.1%	110.44%	20 mm	22 mm	22 mm	21 mm	30 µg	30 µg	30 µg	30 µg	inhibition in vivo at 15 mg/kg (Rattus norvegicus [15]): 10.1%; inhibition in vivo at 15 mg/kg (Rattus norvegicus [16]): 17.7%; inhibition in vivo at 15 mg/kg (Rattus norvegicus [17]): 1.2%; inhibition in vivo at 15 mg/kg (Rattus norvegicus [18]): 2.1%; inhibition in vivo at 15 mg/kg (Rattus norvegicus [19]): 2.8%; inhibition in vivo at 15 mg/kg (Rattus norvegicus [20]): 6.6%; inhibition in vivo at 15 mg/kg (Rattus norvegicus [21]): 9.5%; inhibition in vivo at 15 mg/kg (Rattus norvegicus [22]): 20.5%
O=c1[nH]c(=S)[nH]c2nc3c(c(-c4ccccc4)c12)CCCC3	8.65 s	10.98 s	11.12 s	35.4%	68.47%	12 mm	14 mm	15 mm	13 mm	–	–	–	–	–
NNc1nc2nc3c(c(-c4ccccc4)c2c(=O)[nH]1)CCCC3	7.54 s	10.61 s	12 s	52.9%	102.32%	13 mm	13 mm	15 mm	11 mm	–	–	–	–	inhibition in vivo at 15 mg/kg (Rattus norvegicus [15]): 30.5%; inhibition in vivo at 15 mg/kg (Rattus norvegicus [16]): 53.5%; inhibition in vivo at 15 mg/kg (Rattus norvegicus [17]): 20.8%; inhibition in vivo at 15 mg/kg (Rattus norvegicus [18]): 35.7%; inhibition in vivo at 15 mg/kg (Rattus norvegicus [19]): 21.8%; inhibition in vivo at 15 mg/kg (Rattus norvegicus [20]): 51.1%; inhibition in vivo at 15 mg/kg (Rattus norvegicus [21]): 18.6%; inhibition in vivo at 15 mg/kg (Rattus norvegicus [22]): 40.1%
